Activity calls are given as the source filed them. The calls are words filed in the database; no cut-off is given here.
Columns and labels:
Staphylococcus aureus [1] = experiment: Inhibition of biofilm formation in methicillin-resistant Staphylococcus aureus ATCC 43300 incubated for 24 hrs by crystal violet staining based assay; type: functional, organism-based; details: ATCC 43300, 24 h
Procedure, shortened: (§1)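 Overnight culture subcultured to OD600 0.01 in TSB with 2.0% (w/v) glucose; compound diluted in this medium, 100 µL per well of PVC plates, static incubation 24 h at 37 °C. Wells washed with water, stained with 0.1% crystal violet 30 min at ambient temperature, stain solubilized in ethanol, OD540 read minus no-biofilm background. Duplicates, at least two separate repeats.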

Staphylococcus aureus [2] = experiment: Antibiofilm activity against preformed methicillin-resistant Staphylococcus aureus ATCC 43300 assessed as dispersion of biofilm at 100 uM incubated for 24 hrs by crystal violet staining based assay; type: functional, organism-based
Procedure, shortened: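 Overnight culture in TSB + 2.0% glucose subcultured to OD600 0.01 in TSBG; 100 µL per well of PVC plates, static 37 °C for 24 h to form biofilm. After washing, compound in medium added for a further 24 h at 37 °C; medium-only control. Washed, 0.1% crystal violet 30 min, ethanol-solubilized, OD540 with no-biofilm background subtracted. Duplicates, ≥2 repeats.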

Acinetobacter baumannii [3] = experiment: Potentiation of colistin-induced antibacterial activty against Acinetobacter baumannii ATCC 4106 assessed as colistin MIC at 60 uM incubated for 16 hrs by broth microdilution assay (reference value: 1024 microg/ml); type: functional
Procedure, shortened: (§2)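 Cultures grown 4–6 h in CAMHB, diluted to 5 x 10⁵ CFU/mL. Compound added to aliquots from 100 mM DMSO stock; one aliquot left undosed for colistin MIC alone. Colistin serially diluted 2-fold in the compound-dosed suspension; compound-alone wells kept. Stationary, 37 °C, 16 h, then OD₆₀₀. Colistin MIC = lowest concentration giving 90% growth inhibition vs untreated. Duplicate, at least twice.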

Klebsiella pneumoniae [4] = experiment: Antibacterial activity against Klebsiella pneumoniae B9 assessed as reduction in bacterial growth incubated for 16 hrs by broth microdilution assay; type: functional
Procedure, shortened: (§3)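 Bacteria grown 4–6 h in CAMHB, subcultured to 5 x 10⁵ CFU/mL in fresh CAMHB. Compound added from 100 mM DMSO stock, then 2-fold serial dilution in microtiter plate; untreated and media-only wells as controls. Stationary incubation at 37 °C for 16 h, then OD₆₀₀ read. MIC taken as lowest concentration giving 90% growth inhibition vs untreated. Duplicate, repeated at least twice.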

Acinetobacter baumannii [5] = experiment: Antibacterial activity against Acinetobacter baumannii ATCC 4106 assessed as reduction in bacterial growth incubated for 16 hrs by broth microdilution assay; type: functional; procedure, shortened: as §3
Staphylococcus aureus [6] = experiment: Inhibition of biofilm formation in methicillin-resistant Staphylococcus aureus ATCC 43300 at 200 uM incubated for 24 hrs by crystal violet staining based assay relative to control; type: functional; procedure, shortened: as §1
Staphylococcus aureus [7] = experiment: Antibacterial activity against methicillin-resistant Staphylococcus aureus ATCC 43300 assessed as inhibition of planktonic bacterial growth at IC50 incubated for 24 hrs by colony counter analysis; type: functional
Procedure, shortened: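 MRSA 43300 grown overnight in TSB with 2.0% glucose (TSBG), inoculated into fresh TSBG at OD600 0.01, compound added to 3 mL tube cultures; untreated control. Shaken at 37 °C; samples at 2, 4, 6, 8, 24 h serially diluted in TSBG, plated on nutrient agar, incubated overnight at 37 °C, colonies counted. Duplicates, at least two separate repeats.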

Staphylococcus aureus [8] = experiment: Inhibition of biofilm formation in methicillin-resistant Staphylococcus aureus ATCC 6538 incubated for 24 hrs by crystal violet staining based assay; type: functional, organism-based; details: ATCC 6538, 24 h; procedure, shortened: as §1
Staphylococcus aureus [9] = experiment: Inhibition of biofilm formation in methicillin-resistant Staphylococcus aureus ATCC 33591 incubated for 24 hrs by crystal violet staining based assay; type: functional, organism-based; details: ATCC 33591, 24 h; procedure, shortened: as §1
[10] = Hemolytic activity against sheep blood assessed as blood cell lysis at 200 uM incubated for 1 hr by UV-visible spectrophotometry; type: ADME, tissue-based, Ovis aries; details: sheep blood cells, read-out: Activity
Procedure, shortened: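 Defibrinated sheep blood centrifuged, washed and resuspended in PBS three times, then diluted 10-fold. Compound added from DMSO stock; 1% Triton X as 100% lysis and PBS as zero lysis. Shaken at 200 rpm, 37 °C, 1 h, then centrifuged. Supernatant diluted 40-fold in water and absorbance read at 540 nm.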

Staphylococcus aureus [11] = experiment: Inhibition of biofilm formation in methicillin-resistant Staphylococcus aureus BAA-44 incubated for 24 hrs by crystal violet staining based assay; type: functional, organism-based; details: BAA-44, 24 h; procedure, shortened: as §1
Klebsiella pneumoniae [12] = experiment: Potentiation of colistin-induced antibacterial activty against Klebsiella pneumoniae B9 assessed as fold reduction in colistin MIC at 60 uM incubated for 16 hrs by broth microdilution assay; type: functional; procedure, shortened: as §2
Klebsiella pneumoniae [13] = experiment: Potentiation of colistin-induced antibacterial activity against Klebsiella pneumoniae B9 assessed as colistin MIC at 60 uM incubated for 16 hrs by broth microdilution assay (reference value: 512 ug/ml); type: functional; procedure, shortened: as §2
Klebsiella pneumoniae [14] = experiment: Potentiation of colistin-induced antibacterial activty against Klebsiella pneumoniae F2210219mcr-1 assessed as fractional inhibitory concentration index incubated for 16 hrs in presence of colistin by checkerboard assay; type: functional
Procedure, shortened: (§4)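 Checkerboard in CAMHB inoculated with K. pneumoniae at 5 x 10⁵ CFU/mL. Compound serially diluted 2-fold down rows and colistin across columns, starting each at 2x top concentration; one row and one column give single-agent MICs.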

Klebsiella pneumoniae [15] = experiment: Potentiation of colistin-induced antibacterial activty against Klebsiella pneumoniae A5 assessed as fractional inhibitory concentration index incubated for 16 hrs in presence of colistin by checkerboard assay; type: functional; procedure, shortened: as §4
Klebsiella pneumoniae [16] = experiment: Potentiation of colistin-induced antibacterial activty against Klebsiella pneumoniae B9 assessed as fractional inhibitory concentration index incubated for 16 hrs in presence of colistin by checkerboard assay; type: functional; procedure, shortened: as §4
Klebsiella pneumoniae [17] = experiment: Effect on lipid A substitution pattern of lipopolysaccharide in Klebsiella pneumoniae B9 by mass spectrometry; type: functional

Row | Compound | IC50 (Staphylococcus aureus [1]) [µM] | Activity (Staphylococcus aureus [2]) | MIC (Acinetobacter baumannii [3]) [µg/mL] | MIC (Klebsiella pneumoniae [4]) [µM] | MIC (Acinetobacter baumannii [5]) [µM] | inhibition at 200 µM (Staphylococcus aureus [6]) [%] | MIC (Staphylococcus aureus [7]) [µM] | IC50 (Staphylococcus aureus [8]) [µM] | IC50 (Staphylococcus aureus [9]) [µM] | hemolysis at 1 h, 200 µM [10] [%] | Activity (Staphylococcus aureus [7]) | IC50 (Staphylococcus aureus [11]) [µM] | fold change (FC) (Klebsiella pneumoniae [12]) | MIC (Klebsiella pneumoniae [13]) [µg/mL] | fractional inhibitory concentration index (FICI) (Klebsiella pneumoniae [14]) | fractional inhibitory concentration index (FICI) (Klebsiella pneumoniae [15]) | fractional inhibitory concentration index (FICI) (Klebsiella pneumoniae [16]) | Activity (Klebsiella pneumoniae [17])
1 | Cl.Nc1nccc(-c2ccccc2NC(=O)c2cc(Br)cc(Br)c2)n1 | > 200 | inactive | > 64 | ≥ 200 | ≥ 200 | > 50 | – | – | – | – | – | – | – | – | – | – | – | –
2 | Cl.Nc1ncc(-c2cccc(NC(=O)c3cc(Br)cc(Br)c3)c2)cn1 | 43 | inactive | > 64 | ≥ 200 | ≥ 200 | > 50 | – | – | – | – | – | – | – | – | – | – | – | –
3 | Nc1nccc(-c2cccc(NC(=O)c3cc(Cl)cc(Br)c3)c2)n1 | 27.6 | – | – | – | – | – | > 200 | – | – | – | – | – | – | – | – | – | – | –
4 | Cl.Nc1nccc(-c2ccccc2NC(=O)c2cc(F)cc(F)c2)n1 | > 200 | inactive | > 64 | ≥ 200 | ≥ 200 | > 50 | – | – | – | – | – | – | – | – | – | – | – | –
5 | Cl.Nc1nccc(-c2cccc(NC(=O)c3cc(Cl)cc(Cl)c3)c2)n1 | 26.4 | inactive | > 64 | ≥ 200 | ≥ 200 | > 50 | – | 24.9 | 26.6 | 5 | inactive | 29.5 | – | – | – | – | – | –
6 | Cl.Nc1ncc(-c2ccccc2NC(=O)c2cc(Br)cc(Br)c2)cn1 | 69 | inactive | > 64 | ≥ 200 | ≥ 200 | > 50 | – | – | – | – | – | – | – | – | – | – | – | –
7 | Cl.Nc1ncc(-c2cccc(NC(=O)c3cc(Cl)cc(Cl)c3)c2)cn1 | > 200 | inactive | > 64 | ≥ 200 | ≥ 200 | > 50 | – | – | – | – | – | – | – | – | – | – | – | –
8 | Cl.Nc1nccc(-c2ccc(NC(=O)c3cc(F)cc(F)c3)cc2)n1 | > 200 | inactive | > 64 | ≥ 200 | ≥ 200 | > 50 | – | – | – | – | – | – | – | – | – | – | – | –
9 | Cl.Nc1nccc(-c2ccc(NC(=O)c3cc(Br)cc(Br)c3)cc2)n1 | > 50 | inactive | > 64 | ≥ 200 | ≥ 200 | > 50 | – | – | – | – | – | – | – | – | – | – | – | –
10 | CCCCCCCCCC(=O)NCCCc1cnc(N)nc1 | – | – | – | – | – | – | – | – | – | – | – | 72 | – | – | – | – | – | –
11 | Cl.Nc1nccc(-c2cccc(NC(=O)c3cc(Br)cc(Br)c3)c2)n1 | 17.4 | inactive | > 64 | ≥ 200 | ≥ 200 | > 50 | – | 15.6 | 20.2 | 3.4 | inactive | 14.1 | 32 | 16 | <=0.19 | <=0.31 | <=0.09 | inactive
12 | Cl.Nc1nccc(-c2ccc(NC(=O)c3cc(Cl)cc(Cl)c3)cc2)n1 | 41 | inactive | > 64 | ≥ 200 | ≥ 200 | > 50 | – | – | – | – | – | – | – | – | – | – | – | –
13 | Cl.Nc1ncc(-c2ccc(NC(=O)c3cc(Br)cc(Br)c3)cc2)cn1 | > 100 | inactive | > 64 | ≥ 200 | ≥ 200 | > 50 | – | – | – | – | – | – | – | – | – | – | – | –
14 | Cl.Nc1nccc(-c2cccc(NC(=O)c3cc(F)cc(F)c3)c2)n1 | > 200 | inactive | > 64 | ≥ 200 | ≥ 200 | > 50 | – | – | – | – | – | – | – | – | – | – | – | –
15 | Cl.Nc1nccc(-c2ccccc2NC(=O)c2cc(Cl)cc(Cl)c2)n1 | > 50 | inactive | > 64 | ≥ 200 | ≥ 200 | > 50 | – | – | – | – | – | – | – | – | – | – | – | –
16 | Cl.Nc1ncc(-c2ccccc2NC(=O)c2cc(Cl)cc(Cl)c2)cn1 | > 100 | inactive | > 64 | ≥ 200 | ≥ 200 | > 50 | – | – | – | – | – | – | – | – | – | – | – | –
17 | Cl.Nc1ncc(-c2ccccc2NC(=O)c2cc(F)cc(F)c2)cn1 | > 200 | inactive | > 64 | ≥ 200 | ≥ 200 | > 50 | – | – | – | – | – | – | – | – | – | – | – | –
18 | Cl.Nc1ncc(-c2ccc(NC(=O)c3cc(Cl)cc(Cl)c3)cc2)cn1 | > 200 | inactive | > 64 | ≥ 200 | ≥ 200 | > 50 | – | – | – | – | – | – | – | – | – | – | – | –
19 | Cl.Nc1ncc(-c2ccc(NC(=O)c3cc(F)cc(F)c3)cc2)cn1 | > 200 | inactive | > 64 | ≥ 200 | ≥ 200 | > 50 | – | – | – | – | – | – | – | – | – | – | – | –
20 | Cl.Nc1ncc(-c2cccc(NC(=O)c3cc(F)cc(F)c3)c2)cn1 | > 200 | inactive | > 64 | ≥ 200 | ≥ 200 | > 50 | – | – | – | – | – | – | – | – | – | – | – | –

Source: ChEMBL document CHEMBL4673191, “A scaffold hopping strategy to generate new aryl-2-amino pyrimidine MRSA biofilm inhibitors” (RSC Med Chem, 2021)
